Source: ChEMBL document CHEMBL3808358, “Rational Design of Small Peptides for Optimal Inhibition of Cyclooxygenase-2: Development of a Highly Effective Anti-Inflammatory Agent” (J Med Chem, 2016)
Activity calls are given as the source filed them. The calls are words filed in the database; no cut-off is given here. Residues, ends and D or L forms follow the SMILES beside them. *: point of attachment. Cbz = O=C(OCc1ccccc1)*

Columns and labels:
[1] = biological target: Prostaglandin G/H synthase 1 (Homo sapiens) (UniProt P23219); test: Inhibition of COX1 in healthy human whole blood assessed as calcium ionophore A23187-stimulated TXB2 level at 1 uM preincubated for 60 mins followed by A23187 addition measured after 30 mins by ELISA; format: tissue-based
In short: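 Fresh venous blood from a healthy volunteer is collected in EDTA. 1 mL samples receive compound, indomethacin or DMSO vehicle (final 1 μM). After 60 min, A23187 is added (final 50 μM). After 30 min, samples are centrifuged at 4 °C and TxB2 in plasma is measured by ELISA, read at 420 nm. Samples are run in duplicate.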

Mus musculus [2] = test: Analgesic activity in Swiss albino mouse assessed as reduction in capsaicin-induced paw licking at 10 mg/kg, ip dosed 30 mins before capsaicin injection measured for 10 mins; format: functional, organism-based
In short: (§1)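 Swiss albino mice of either sex (25-35 g), kept at 22 ± 2 °C on a 12 h light/dark cycle with free food and water. 5 animals per group. Capsaicin (1.6 μg in 20 μL) is injected into the plantar surface of the hind paw. Pain is scored as the number of paw lickings over 10 min.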

Mus musculus [3] = test: Antiinflammatory activity in Swiss albino mouse assessed as reduction in carrageenan-induced paw edema at 10 mg/kg, ip dosed 30 mins before carrageenan injection measured up to 300 mins by vernier calliper method relative to control; format: functional, organism-based
Mus musculus [4] = test: Analgesic activity in Swiss albino mouse assessed as reduction in formalin-induced paw flinches in inflammatory phase at 5 mg/kg, ip dosed 30 mins before formalin injection measured after 15 to 30 mins; format: functional, organism-based
In short: (§2)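 Swiss albino mice of either sex (25-35 g). 20 μL of 2% formalin is injected into the plantar surface of the right hind paw 30 min after treatment. Hind paw flinches are counted for the neurogenic phase (0-5 min) and the inflammatory phase (15-30 min). Results are given as mean ± SEM.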

Mus musculus [5] = test: Analgesic activity in Swiss albino mouse assessed as reduction in formalin-induced paw flinches in neurogenic phase at 5 mg/kg, ip dosed 30 mins before formalin injection measured up to 5 mins; format: functional, organism-based; in short: as §2
[6] = biological target: T1, Prostaglandin G/H synthase 1 (Ovis aries, UniProt P05979); test: Inhibition of ovine COX1 assessed as reduction in PGH2-derived PGF2alpha using arachidonic acid as substrate preincubated for 10 mins followed by substrate addition measured after 2 mins by enzyme immunoassay
T1 sequence (P05979 whole entry): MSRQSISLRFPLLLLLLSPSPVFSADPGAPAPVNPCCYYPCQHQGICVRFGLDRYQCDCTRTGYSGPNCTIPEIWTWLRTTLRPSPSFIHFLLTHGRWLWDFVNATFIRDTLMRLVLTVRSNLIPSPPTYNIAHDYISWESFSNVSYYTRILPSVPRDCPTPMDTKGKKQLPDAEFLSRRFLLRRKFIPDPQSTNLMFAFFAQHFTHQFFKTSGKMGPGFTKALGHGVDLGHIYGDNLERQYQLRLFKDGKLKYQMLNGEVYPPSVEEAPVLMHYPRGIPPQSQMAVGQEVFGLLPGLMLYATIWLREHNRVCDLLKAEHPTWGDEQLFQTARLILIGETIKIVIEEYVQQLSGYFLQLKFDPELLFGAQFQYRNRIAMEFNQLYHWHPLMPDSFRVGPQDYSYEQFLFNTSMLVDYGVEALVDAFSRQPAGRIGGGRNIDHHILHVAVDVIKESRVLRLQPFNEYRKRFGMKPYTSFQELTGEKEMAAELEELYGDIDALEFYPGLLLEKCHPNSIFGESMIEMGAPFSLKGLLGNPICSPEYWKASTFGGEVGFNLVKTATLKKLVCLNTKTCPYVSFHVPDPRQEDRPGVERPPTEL
In short: (§3)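 Ovine COX-1 and human recombinant COX-2 with heme are preincubated with inhibitor for 10 min at 37 °C. Arachidonic acid is then added for 2 min at 37 °C. Prostaglandins are quantified by competitive AChE-tracer EIA, read at 420 nm. Four concentrations (10^-5 to 10^-8 M) are tested in triplicate. IC50 is taken from the dose-response curve of the mean % inhibition.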

[7] = biological target: T2, Prostaglandin G/H synthase 2 (Homo sapiens, UniProt P35354); test: Inhibition of human recombinant COX2 assessed as reduction in PGH2-derived PGF2alpha using arachidonic acid as substrate preincubated for 10 mins followed by substrate addition measured after 2 mins by enzyme immunoassay
T2 sequence (P35354 whole entry): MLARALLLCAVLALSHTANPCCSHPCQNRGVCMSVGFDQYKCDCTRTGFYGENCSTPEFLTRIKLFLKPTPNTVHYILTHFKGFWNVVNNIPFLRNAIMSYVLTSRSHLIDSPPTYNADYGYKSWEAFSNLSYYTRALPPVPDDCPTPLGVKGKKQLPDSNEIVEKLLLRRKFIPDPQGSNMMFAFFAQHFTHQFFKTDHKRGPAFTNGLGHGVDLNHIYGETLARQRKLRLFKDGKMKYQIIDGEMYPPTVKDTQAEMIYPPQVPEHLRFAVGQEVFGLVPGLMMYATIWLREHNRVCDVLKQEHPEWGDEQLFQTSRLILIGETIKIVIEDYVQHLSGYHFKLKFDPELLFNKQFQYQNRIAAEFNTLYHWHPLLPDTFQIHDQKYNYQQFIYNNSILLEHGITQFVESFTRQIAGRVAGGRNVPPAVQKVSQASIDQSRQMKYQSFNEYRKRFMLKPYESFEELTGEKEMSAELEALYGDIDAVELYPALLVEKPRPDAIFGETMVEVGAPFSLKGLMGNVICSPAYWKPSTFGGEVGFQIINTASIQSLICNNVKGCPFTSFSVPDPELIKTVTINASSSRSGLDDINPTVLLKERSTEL

[8] = Selectivity index, ratio of IC50 for ovine COX1 to IC50 for human recombinant COX2; in short: as §3
Mus musculus [9] = test: Analgesic activity in Swiss albino mouse assessed as reduction in capsaicin-induced paw licking at 5 to 10 mg/kg, ip dosed 30 mins before capsaicin injection measured for 10 mins; format: functional, organism-based; in short: as §1

Chain of Prostaglandin G/H synthase 1 (Homo sapiens) (P23219 whole entry): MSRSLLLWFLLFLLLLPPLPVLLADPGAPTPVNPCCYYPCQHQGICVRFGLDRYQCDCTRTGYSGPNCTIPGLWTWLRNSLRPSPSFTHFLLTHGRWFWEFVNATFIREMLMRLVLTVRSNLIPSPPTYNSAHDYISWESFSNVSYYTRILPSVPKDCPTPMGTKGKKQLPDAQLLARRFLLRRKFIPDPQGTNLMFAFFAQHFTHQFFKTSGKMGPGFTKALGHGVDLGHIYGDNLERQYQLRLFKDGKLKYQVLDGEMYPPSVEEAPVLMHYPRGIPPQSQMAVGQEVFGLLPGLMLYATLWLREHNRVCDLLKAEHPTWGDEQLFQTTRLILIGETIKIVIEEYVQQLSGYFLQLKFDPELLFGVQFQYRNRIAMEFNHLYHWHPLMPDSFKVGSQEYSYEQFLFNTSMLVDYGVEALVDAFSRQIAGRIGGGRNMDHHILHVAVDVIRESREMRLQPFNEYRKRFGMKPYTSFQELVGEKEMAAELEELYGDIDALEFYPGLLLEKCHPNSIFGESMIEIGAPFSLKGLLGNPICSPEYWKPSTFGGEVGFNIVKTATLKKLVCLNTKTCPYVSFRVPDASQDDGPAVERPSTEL

Compound | IC50 [6] [µM] | IC50 [7] [µM] | Ratio IC50 [8] | also measured
COc1ccc2c(c1)c(CC(=O)O)c(C)n2C(=O)c1ccc(Cl)cc1 |  |  |  | Activity [1]: 2.7 ng/mL; Activity (Mus musculus [2]): Active
O=C(O)Cc1ccccc1Nc1c(Cl)cccc1Cl |  |  |  | Activity (Mus musculus [3]): Active; Activity (Mus musculus [4]): Active; Activity (Mus musculus [5]): inactive
CC(C)C[C@H](NC(=O)[C@@H](NC(=O)[C@H](C)NC(=O)CNC(=O)OCc1ccccc1)C(C)C)C(=O)O (Cbz-GAVL-OH) | > 10 | 8 |  | 
COC(=O)[C@H](CC(C)C)NC(=O)[C@@H](NC(=O)[C@H](C)NC(=O)CNC(=O)OCc1ccccc1)C(C)C (Cbz-GAVL-OMe) | > 10 | 22 |  | 
CC(C)C[C@H](NC(=O)[C@H](Cc1ccccc1)NC(=O)CNC(=O)CNC(=O)OCc1ccccc1)C(=O)O (Cbz-GGFL-OH) | 3 | 0.5 | 6 | 
COC(=O)[C@H](CC(C)C)NC(=O)[C@H](Cc1ccccc1)NC(=O)CNC(=O)CNC(=O)OCc1ccccc1 (Cbz-GGFL-OMe) | > 10 | 20 |  | 
CC(C)C[C@H](NC(=O)[C@H](C)NC(=O)[C@@H](NC(=O)CNC(=O)OCc1ccccc1)C(C)C)C(=O)O (Cbz-GVAL-OH) | 3 | 0.3 | 10 | 
COC(=O)[C@H](CC(C)C)NC(=O)[C@H](C)NC(=O)[C@@H](NC(=O)CNC(=O)OCc1ccccc1)C(C)C (Cbz-GVAL-OMe) | > 10 | 19 |  | 
CC(C)[C@H](NC(=O)[C@H](C)NC(=O)CNC(=O)OCc1ccccc1)C(=O)O (Cbz-Gly-Ala-Val-OH) | > 10 | 3 | > 3 | 
COC(=O)[C@@H](NC(=O)[C@H](C)NC(=O)CNC(=O)OCc1ccccc1)C(C)C (Cbz-Gly-Ala-Val-OMe) | 8 | 0.1 | 80 | Activity (Mus musculus [9]): Active
O=C(O)CNC(=O)CNC(=O)OCc1ccccc1 (Cbz-Gly-Gly-OH) | > 10 |  |  | 
COC(=O)CNC(=O)CNC(=O)OCc1ccccc1 (Cbz-Gly-Gly-OMe) | > 10 | 1 | > 10 | 
CC(C)C[C@H](NC(=O)CNC(=O)[C@@H](NC(=O)OCc1ccccc1)C(C)C)C(=O)N[C@@H](C)C(=O)O (Cbz-VGLA-OH) | 0.3 | 0.05 | 6 | 
COC(=O)[C@H](C)NC(=O)[C@H](CC(C)C)NC(=O)CNC(=O)[C@@H](NC(=O)OCc1ccccc1)C(C)C (Cbz-VGLA-OMe) | > 10 | 0.08 | > 125 | Activity (Mus musculus [9]): Active
CC(C)C[C@H](NC(=O)CNC(=O)[C@@H](NC(=O)OCc1ccccc1)C(C)C)C(=O)O (Cbz-Val-Gly-Leu-OH) | > 10 | 28 |  | 
COC(=O)[C@H](CC(C)C)NC(=O)CNC(=O)[C@@H](NC(=O)OCc1ccccc1)C(C)C (Cbz-Val-Gly-Leu-OMe) | > 10 | 56 |  | 
CC(C)[C@H](NC(=O)OCc1ccccc1)C(=O)NCC(=O)O (Cbz-Val-Gly-OH) | > 10 | 55 |  | 
COC(=O)CNC(=O)[C@@H](NC(=O)OCc1ccccc1)C(C)C (Cbz-Val-Gly-OMe) | > 10 | 75 |  | 
CC(C)C[C@H](NC(=O)[C@H](Cc1ccccc1)NC(=O)CNC(=O)CN)C(=O)O (H-GGFL-OH) | > 10 | 0.4 | > 25 | 
CC(C)[C@H](NC(=O)[C@H](C)NC(=O)CN)C(=O)O (H-Gly-Ala-Val-OH) | 9 | 0.2 | 45 | 
COC(=O)[C@@H](NC(=O)[C@H](C)NC(=O)CN)C(C)C (H-Gly-Ala-Val-OMe) | > 10 | 10 | > 1 | 
COC(=O)[C@H](CC(C)C)NC(=O)CNC(=O)[C@@H](N)C(C)C (H-Val-Gly-Leu-OMe) | > 10 | 10 |  | 
